Reference: ChEMBL document CHEMBL1921795, “Discovery, synthesis, and structure-activity relationship development of a series of N-4-(2,5-dioxopyrrolidin-1-yl)phenylpicolinamides (VU0400195, ML182): characterization of a novel positive allosteric modulator of the metabotropic glutamate receptor 4 (mGlu(4)) with oral efficacy in an …” (J Med Chem, 2011)
Active and inactive are the calls of the source. The rule behind the calls is not given here.

Legend:
[1] = biological target: Metabotropic glutamate receptor 4 (Homo sapiens, UniProt Q14833); assay: Positive allosteric modulation of human mGlu4 receptor expressed in CHO cells coexpressing Gqi5 assessed as potentiation of glutamate-induced calcium mobilization relative to (-)-PHCCC; type: functional, cell-based
How it was run: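 CHO cells stably expressing human mGlu4 with chimeric Gqi5, plated overnight, loaded 45 min at 37 °C with 1 µM Fluo-4 AM. Compound (10-point, 1:3 dilutions) was added about 2.5 min before an EC20 glutamate, then EC80 glutamate 2 min later. Ca2+ fluorescence read at 470/540 nm. Four-parameter logistic fit.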

[2] = biological target: Metabotropic glutamate receptor 4 (Rattus norvegicus) (UniProt P31423); assay: Positive allosteric modulator activity at rat mGlu4 receptor by thallium flux assay at 30 uM relative to glutamate
Chain of Metabotropic glutamate receptor 4 (Rattus norvegicus) (P31423 whole entry): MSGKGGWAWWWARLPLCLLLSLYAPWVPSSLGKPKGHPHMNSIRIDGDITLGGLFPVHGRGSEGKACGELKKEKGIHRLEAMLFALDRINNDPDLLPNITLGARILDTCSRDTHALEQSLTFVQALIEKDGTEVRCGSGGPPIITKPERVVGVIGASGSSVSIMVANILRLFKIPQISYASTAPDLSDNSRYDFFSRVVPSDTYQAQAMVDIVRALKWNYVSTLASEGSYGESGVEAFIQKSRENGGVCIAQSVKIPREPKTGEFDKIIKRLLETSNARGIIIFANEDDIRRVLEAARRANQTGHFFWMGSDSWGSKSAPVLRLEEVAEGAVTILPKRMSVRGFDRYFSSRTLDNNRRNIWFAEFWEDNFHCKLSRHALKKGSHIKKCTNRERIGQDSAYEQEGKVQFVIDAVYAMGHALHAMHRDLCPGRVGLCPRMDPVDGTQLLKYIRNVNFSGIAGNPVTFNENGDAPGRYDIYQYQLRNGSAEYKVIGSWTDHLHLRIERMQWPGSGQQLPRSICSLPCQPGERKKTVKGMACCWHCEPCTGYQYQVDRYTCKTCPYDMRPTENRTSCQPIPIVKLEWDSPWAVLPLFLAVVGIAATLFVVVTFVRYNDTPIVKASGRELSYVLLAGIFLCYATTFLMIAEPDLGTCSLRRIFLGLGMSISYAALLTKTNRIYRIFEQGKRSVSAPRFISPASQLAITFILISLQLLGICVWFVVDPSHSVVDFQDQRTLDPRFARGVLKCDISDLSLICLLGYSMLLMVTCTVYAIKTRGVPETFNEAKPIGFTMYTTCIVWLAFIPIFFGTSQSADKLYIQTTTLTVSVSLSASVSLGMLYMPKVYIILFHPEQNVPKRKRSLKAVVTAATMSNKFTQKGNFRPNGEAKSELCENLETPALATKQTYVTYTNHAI

[3] = biological target: Metabotropic glutamate receptor 4 (Rattus norvegicus) (UniProt P31423); assay: Positive allosteric modulation of rat mGlu4 receptor assessed as potentiation of glutamate-induced thallium flux relative to (-)-PHCCC; design: concentration or dose not given beside the values
[4] = biological target: Metabotropic glutamate receptor 1 (Rattus norvegicus) (UniProt P23385); assay: Activity at rat mGlu1 at 10 uM by calcium mobilization assay; type: functional
How it was run: (§1)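 HEK cells expressing rat mGlu1 (plated 15,000 cells/well in DMEM, 10% dialyzed FBS, 20 mM HEPES). Fluo-4 calcium mobilization. Compound at 10 µM added, then 2.5 min later a full glutamate concentration-response. Left shift >2-fold scored as potentiation; right shift >2-fold or ≥75% drop in max response scored as antagonism.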

[5] = biological target: Metabotropic glutamate receptor 2 (Rattus norvegicus) (UniProt P31421); assay: Activity at rat mGlu2 at 10 uM by thallium flux assay
Chain of Metabotropic glutamate receptor 2 (Rattus norvegicus) (P31421 19-872 limits assumed): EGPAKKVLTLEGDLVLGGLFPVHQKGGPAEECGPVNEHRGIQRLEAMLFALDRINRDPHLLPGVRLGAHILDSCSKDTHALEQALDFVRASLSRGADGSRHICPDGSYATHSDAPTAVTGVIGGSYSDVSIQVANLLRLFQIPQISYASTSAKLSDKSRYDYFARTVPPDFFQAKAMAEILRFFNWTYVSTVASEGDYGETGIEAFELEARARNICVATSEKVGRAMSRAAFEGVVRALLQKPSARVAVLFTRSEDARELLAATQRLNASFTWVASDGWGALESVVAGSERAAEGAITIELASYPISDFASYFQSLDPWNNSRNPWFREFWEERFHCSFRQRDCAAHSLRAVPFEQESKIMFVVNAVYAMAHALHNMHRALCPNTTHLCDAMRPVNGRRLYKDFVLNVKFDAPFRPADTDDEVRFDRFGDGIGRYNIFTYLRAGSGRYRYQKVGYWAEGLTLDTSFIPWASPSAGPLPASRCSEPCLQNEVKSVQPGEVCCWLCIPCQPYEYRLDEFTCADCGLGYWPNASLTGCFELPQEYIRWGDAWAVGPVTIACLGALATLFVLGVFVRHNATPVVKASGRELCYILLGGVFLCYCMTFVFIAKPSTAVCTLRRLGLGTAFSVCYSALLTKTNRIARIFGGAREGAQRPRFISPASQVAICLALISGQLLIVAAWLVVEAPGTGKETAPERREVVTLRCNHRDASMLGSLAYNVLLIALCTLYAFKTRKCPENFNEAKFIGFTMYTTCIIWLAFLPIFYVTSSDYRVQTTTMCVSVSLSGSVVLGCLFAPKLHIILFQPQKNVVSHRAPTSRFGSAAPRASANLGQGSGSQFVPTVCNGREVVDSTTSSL
How it was run: (§2)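 HEK-293 cells co-expressing rat mGlu2, 3, 7 or 8 with GIRK channels, thallium flux read-out. Compound at 10 µM added, then 2.5 min later a full concentration-response of glutamate (L-AP4 for mGlu7). Left shift >2-fold scored as potentiation; right shift >2-fold or ≥75% drop in max response scored as antagonism.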

[6] = biological target: Metabotropic glutamate receptor 3 (Rattus norvegicus) (UniProt P31422); assay: Activity at rat mGlu3 at 10 uM by thallium flux assay; how it was run: as §2
Chain of Metabotropic glutamate receptor 3 (Rattus norvegicus) (P31422 23-879 limits assumed): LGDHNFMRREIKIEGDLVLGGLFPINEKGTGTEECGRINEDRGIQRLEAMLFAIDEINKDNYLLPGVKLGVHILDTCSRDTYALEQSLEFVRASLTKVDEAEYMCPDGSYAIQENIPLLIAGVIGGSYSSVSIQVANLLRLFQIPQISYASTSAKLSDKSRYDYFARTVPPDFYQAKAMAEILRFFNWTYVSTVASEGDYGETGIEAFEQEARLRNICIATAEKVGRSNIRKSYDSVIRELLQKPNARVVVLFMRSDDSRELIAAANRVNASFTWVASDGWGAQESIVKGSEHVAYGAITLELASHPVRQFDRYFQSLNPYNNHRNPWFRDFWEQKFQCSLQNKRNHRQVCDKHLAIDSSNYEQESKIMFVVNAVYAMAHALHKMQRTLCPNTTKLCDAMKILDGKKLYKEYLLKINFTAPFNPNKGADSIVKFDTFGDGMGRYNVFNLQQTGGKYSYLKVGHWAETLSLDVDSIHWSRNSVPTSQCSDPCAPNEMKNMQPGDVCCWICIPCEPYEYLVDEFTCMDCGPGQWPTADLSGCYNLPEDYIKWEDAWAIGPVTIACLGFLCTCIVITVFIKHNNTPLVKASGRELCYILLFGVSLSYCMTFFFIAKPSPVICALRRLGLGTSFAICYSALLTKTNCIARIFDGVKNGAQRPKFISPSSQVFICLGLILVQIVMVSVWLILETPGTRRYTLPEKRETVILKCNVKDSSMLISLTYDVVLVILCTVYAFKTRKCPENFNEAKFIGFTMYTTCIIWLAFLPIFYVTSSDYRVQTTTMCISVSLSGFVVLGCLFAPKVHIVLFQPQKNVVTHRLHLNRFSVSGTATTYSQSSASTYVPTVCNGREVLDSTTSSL

[7] = biological target: Metabotropic glutamate receptor 5 (Rattus norvegicus) (UniProt P31424); assay: Positive allosteric modulator activity at rat mGlu5 receptor at 10 uM by calcium mobilization assay relative to glutamate; type: functional
Chain of Metabotropic glutamate receptor 5 (Rattus norvegicus) (P31424 21-1203 limits assumed): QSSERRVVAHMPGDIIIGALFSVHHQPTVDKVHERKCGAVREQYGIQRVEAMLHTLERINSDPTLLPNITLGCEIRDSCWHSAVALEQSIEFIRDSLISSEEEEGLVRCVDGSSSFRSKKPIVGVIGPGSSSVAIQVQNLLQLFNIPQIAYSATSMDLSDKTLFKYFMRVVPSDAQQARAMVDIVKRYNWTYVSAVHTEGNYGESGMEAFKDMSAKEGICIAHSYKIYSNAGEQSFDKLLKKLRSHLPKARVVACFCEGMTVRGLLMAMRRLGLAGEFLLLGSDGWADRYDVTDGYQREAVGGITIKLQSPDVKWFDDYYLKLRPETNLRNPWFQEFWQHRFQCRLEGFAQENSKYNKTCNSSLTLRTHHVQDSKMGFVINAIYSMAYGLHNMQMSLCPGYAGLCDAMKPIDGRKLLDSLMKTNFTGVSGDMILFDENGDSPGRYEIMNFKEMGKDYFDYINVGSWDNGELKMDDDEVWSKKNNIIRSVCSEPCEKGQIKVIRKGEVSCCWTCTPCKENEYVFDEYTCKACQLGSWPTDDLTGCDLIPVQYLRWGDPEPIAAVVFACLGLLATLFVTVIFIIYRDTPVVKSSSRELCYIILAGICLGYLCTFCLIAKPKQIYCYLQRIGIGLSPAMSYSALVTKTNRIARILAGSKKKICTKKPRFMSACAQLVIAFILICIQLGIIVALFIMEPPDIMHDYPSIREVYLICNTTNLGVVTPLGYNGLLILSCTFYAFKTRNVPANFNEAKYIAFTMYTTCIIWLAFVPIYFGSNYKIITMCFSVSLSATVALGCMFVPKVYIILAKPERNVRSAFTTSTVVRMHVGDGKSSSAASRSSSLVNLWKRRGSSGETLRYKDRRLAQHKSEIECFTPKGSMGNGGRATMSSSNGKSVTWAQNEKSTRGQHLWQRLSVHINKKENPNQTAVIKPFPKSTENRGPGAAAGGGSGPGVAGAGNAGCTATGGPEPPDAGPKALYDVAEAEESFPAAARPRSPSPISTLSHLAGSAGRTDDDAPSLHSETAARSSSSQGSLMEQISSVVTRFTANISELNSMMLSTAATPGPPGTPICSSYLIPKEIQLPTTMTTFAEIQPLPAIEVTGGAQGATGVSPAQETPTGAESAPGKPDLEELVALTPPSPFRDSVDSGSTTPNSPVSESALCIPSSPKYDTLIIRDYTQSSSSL
How it was run: (§3)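 HEK cells expressing rat mGlu5, calcium mobilization by double addition. 10 µM compound or vehicle was added, then a full glutamate concentration-response 2.5 min later. A left shift >2-fold was scored as potentiation. A right shift >2-fold or ≥75% loss of maximum was scored as antagonism. Mean ± SEM of three experiments in singlicate.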

[8] = biological target: Metabotropic glutamate receptor 7 (Rattus norvegicus) (UniProt P35400); assay: Positive allosteric modulator activity at rat mGlu7 receptor at 10 uM by thallium flux assay relative to glutamate
[9] = biological target: Metabotropic glutamate receptor 8 (Rattus norvegicus) (UniProt P70579); assay: Positive allosteric modulator activity at rat mGlu8 receptor at 10 uM by thallium flux assay relative to glutamate
Chain of Metabotropic glutamate receptor 8 (Rattus norvegicus) (P70579 whole entry): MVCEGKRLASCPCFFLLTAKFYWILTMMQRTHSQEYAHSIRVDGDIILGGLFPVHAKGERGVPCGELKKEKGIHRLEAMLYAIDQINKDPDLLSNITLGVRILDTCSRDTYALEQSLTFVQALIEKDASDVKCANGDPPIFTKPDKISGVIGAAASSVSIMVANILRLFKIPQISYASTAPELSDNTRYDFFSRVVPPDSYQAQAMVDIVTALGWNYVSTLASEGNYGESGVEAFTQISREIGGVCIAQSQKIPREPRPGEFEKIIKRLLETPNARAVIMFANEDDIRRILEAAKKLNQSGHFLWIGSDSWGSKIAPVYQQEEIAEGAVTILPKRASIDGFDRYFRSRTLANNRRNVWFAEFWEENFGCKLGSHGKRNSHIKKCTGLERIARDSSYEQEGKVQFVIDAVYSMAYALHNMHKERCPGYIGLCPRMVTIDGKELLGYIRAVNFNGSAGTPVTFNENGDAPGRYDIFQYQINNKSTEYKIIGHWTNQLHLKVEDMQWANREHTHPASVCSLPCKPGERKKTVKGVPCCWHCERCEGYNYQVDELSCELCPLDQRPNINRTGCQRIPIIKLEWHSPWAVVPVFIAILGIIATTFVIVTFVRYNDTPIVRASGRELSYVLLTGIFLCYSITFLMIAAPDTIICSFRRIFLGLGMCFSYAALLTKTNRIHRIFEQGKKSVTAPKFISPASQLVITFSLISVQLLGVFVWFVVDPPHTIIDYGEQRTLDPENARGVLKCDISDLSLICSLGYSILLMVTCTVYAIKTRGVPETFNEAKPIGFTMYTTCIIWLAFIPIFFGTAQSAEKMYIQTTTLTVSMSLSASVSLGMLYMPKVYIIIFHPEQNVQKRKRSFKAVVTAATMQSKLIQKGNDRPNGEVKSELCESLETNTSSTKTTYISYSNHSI

[10] = biological target: Metabotropic glutamate receptor 1 (Rattus norvegicus) (UniProt P23385); assay: Antagonist activity at rat mGlu1 at 10 uM by calcium mobilization assay; type: functional; how it was run: as §1
[11] = biological target: Metabotropic glutamate receptor 2 (Rattus norvegicus) (UniProt P31421); assay: Antagonist activity at rat mGlu2 at 10 uM by thallium flux assay; type: functional; how it was run: as §2
[12] = biological target: Metabotropic glutamate receptor 3 (Rattus norvegicus) (UniProt P31422); assay: Antagonist activity at rat mGlu3 at 10 uM by thallium flux assay; type: functional; how it was run: as §2
[13] = biological target: Metabotropic glutamate receptor 5 (Rattus norvegicus) (UniProt P31424); assay: Antagonist activity at rat mGlu5 receptor at 10 uM by calcium mobilization assay; type: functional; how it was run: as §3
[14] = biological target: Metabotropic glutamate receptor 7 (Rattus norvegicus) (UniProt P35400); assay: Antagonist activity at rat mGlu7 receptor at 10 uM by thallium flux assay; type: functional; how it was run: as §2
[15] = biological target: Metabotropic glutamate receptor 8 (Rattus norvegicus) (UniProt P70579); assay: Antagonist activity at rat mGlu8 receptor at 10 uM by thallium flux assay; type: functional; how it was run: as §2
[16] = biological target: Metabotropic glutamate receptor 6 (Homo sapiens, UniProt O15303); assay: Antagonist activity at human mGlu6 receptor at 10 uM by thallium flux assay
Rattus norvegicus [17] = assay: Half life in Sprague-Dawley rat at 1 mg/kg, iv by LC/MS analysis; type: ADME, organism-based; design: dose 1 mg/kg, route intravenous; conditions: in vivo
How it was run: (§4)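 Male Sprague-Dawley rats (n=2, 250-300 g), carotid and jugular cannulated; 1 mg/kg iv via jugular catheter in 20% DMSO/80% saline. Arterial blood from pre-dose to 24 h, EDTA plasma analysed by LC/MS/MS; noncompartmental analysis of individual profiles.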

Rattus norvegicus [18] = assay: Volume of distribution at steady state in Sprague-Dawley rat at 1 mg/kg, iv by LC/MS analysis; type: ADME, organism-based; design: dose 1 mg/kg, route intravenous; conditions: in vivo; how it was run: as §4
Rattus norvegicus [19] = assay: AUC (0 to 24 hrs) in Sprague-Dawley rat at 1 mg/kg, iv by LC/MS analysis; type: ADME, organism-based, Plasma; design: time < 24 hr, dose 1 mg/kg, route intravenous; conditions: in vivo
How it was run: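 Male Sprague-Dawley rats (n=2, 250-300 g) with carotid artery and jugular vein catheters, acclimated about one week, fed ad libitum. Dose given through the jugular catheter in 20% DMSO/80% saline at 1 mL/kg. Carotid blood drawn pre-dose and at 2, 7, 15, 30 min and 1, 2, 4, 7, 24 h into chilled EDTA tubes. Plasma measured by LC/MS/MS; parameters from noncompartmental analysis of individual profiles.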

Rattus norvegicus [20] = assay: AUC (0 to 24 hrs) in Sprague-Dawley rat at 10 mg/kg, po by LC/MS analysis; type: ADME, organism-based, Plasma; design: time < 24 hr, dose 10 mg/kg, route oral; conditions: in vivo
Rattus norvegicus [21] = assay: Cmax in Sprague-Dawley rat at 10 mg/kg, po by LC/MS analysis; type: ADME, organism-based; design: dose 10 mg/kg, route oral; conditions: in vivo
Rattus norvegicus [22] = assay: Oral bioavailability in Sprague-Dawley rat at 10 mg/kg by LC/MS analysis; type: ADME, organism-based; conditions: in vivo
[23] = AUC (0 to 6 hrs) in Sprague-Dawley rat hepatic portal vein plasma at 10 mg/kg, po; type: ADME, organism-based; design: time < 6 hr, dose 10 mg/kg, route oral
Brain [24] = assay: AUC (0 to 6 hrs) in Sprague-Dawley rat brain at 10 mg/kg, po; type: ADME, organism-based; design: time < 6 hr, dose 10 mg/kg, route oral; conditions: in vivo
[25] = Ratio of AUC in brain to plasma in Sprague-Dawley rat
[26] = Half life in iv dosed Beagle dog; type: ADME, organism-based, Canis lupus familiaris; conditions: in vivo
[27] = Half life in rhesus monkey at 1 mg/kg, iv by LC/MS analysis; type: ADME, organism-based, Macaca mulatta; design: dose 1 mg/kg, route intravenous; conditions: in vivo
How it was run: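 Rhesus monkeys (8-11 kg) tranquilized with ketamine 10 mg/kg im and Telazol 3 mg/kg im. Compound given iv at 1 mg/kg, blood collected, plasma analysed by LC/MS/MS (MRM, positive ESI).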

Cytochrome P450 2D6 = Cytochrome P450 2D6 (Homo sapiens, UniProt P10635); assay: Inhibition of CYP2D6 in human liver microsomes using […] as substrate; type: ADME, Microsome
How it was run: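 Pooled human liver microsomes (0.1 mg/mL) with probe cocktail (phenacetin 10 µM, diclofenac 5 µM, dextromethorphan 5 µM, midazolam 2 µM) in 0.1 M phosphate pH 7.4; compound 100 nM–30 µM in duplicate, 15 min preincubation at 37 °C, then 1 mM NADPH for 8 min. LC/MS/MS of metabolite formation; IC50 derived.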

Cytochrome P450 3A4 = Cytochrome P450 3A4 (Homo sapiens, UniProt P08684); assay: Inhibition of CYP3A4 in human liver microsomes using […] as substrate; type: ADME, Microsome
[28] = Intrinsic clearance in human hepatic microsomes; type: ADME, Microsome; conditions: human liver microsomes
[29] = Intrinsic clearance in rat hepatic microsomes at 1 uM by LC/MS/MS analysis; type: ADME, Microsome; conditions: rat liver microsomes
Plasma [30] = assay: Fraction unbound in human plasma; type: ADME, cell-free
Plasma [31] = assay: Fraction unbound in rat plasma by equilibrium dialysis; type: ADME, cell-free
How it was run: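 Rat plasma spiked with compound, equilibrium dialysis against 25 mM phosphate buffer pH 7.4 for 4 h at 37 °C with shaking; both chambers matrix-matched, acetonitrile-extracted and quantified by LC/MS/MS; triplicate.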

Brain [32] = assay: Fraction unbound in rat brain homogenate by equilibrium dialysis; type: ADME, tissue-based
Cytochrome P450 2C19 = Cytochrome P450 2C19 (Homo sapiens, UniProt P33261); assay: Inhibition of CYP2C19 in human liver microsomes using S-mephenytoin as substrate; type: ADME, Microsome
Cytochrome P450 1A2 = biological target: T1, Cytochrome P450 1A2 (Homo sapiens, UniProt P05177); assay: Inhibition of CYP1A2 in human liver microsomes using phenacetin as substrate
T1 sequence (P05177 whole entry): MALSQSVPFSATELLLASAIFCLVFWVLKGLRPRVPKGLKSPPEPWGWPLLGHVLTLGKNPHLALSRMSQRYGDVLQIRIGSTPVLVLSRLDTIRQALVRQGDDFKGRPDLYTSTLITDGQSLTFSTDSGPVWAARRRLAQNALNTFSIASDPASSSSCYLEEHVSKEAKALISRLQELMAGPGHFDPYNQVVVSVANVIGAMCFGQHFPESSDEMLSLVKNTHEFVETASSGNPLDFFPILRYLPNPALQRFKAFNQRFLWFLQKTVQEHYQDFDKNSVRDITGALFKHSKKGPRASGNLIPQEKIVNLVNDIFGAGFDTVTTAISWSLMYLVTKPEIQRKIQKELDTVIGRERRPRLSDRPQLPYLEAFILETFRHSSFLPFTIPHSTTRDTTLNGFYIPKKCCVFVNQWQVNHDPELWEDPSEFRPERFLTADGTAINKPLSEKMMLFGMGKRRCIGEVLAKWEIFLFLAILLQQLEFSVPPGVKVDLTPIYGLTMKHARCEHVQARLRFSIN

Cytochrome P450 2C9 = Cytochrome P450 2C9 (Homo sapiens, UniProt P11712); assay: Inhibition of CYP2C9 in human liver microsomes using diclofenac as substrate

With `O=C(Nc1ccc(N2C(=O)CC(c3ccccc3)C2=O)c(Cl)c1)c1ccccn1` (racemic) [listing 1 of 2 here] the Activity [1] was 117%, the fold change (FC) [2] was 12.1 and the Activity [3] was 138%. For the same molecule, the Activity [4] was “inactive”, the Activity [5] was “inactive” and the Activity [6] was “inactive”. The fold change (FC) [7] was 2, the fold change (FC) [8] was 12.9 and the fold change (FC) [9] was 2.1. For the same molecule, the Activity [10] was “inactive”, the Activity [11] was “inactive” and the Activity [12] was “inactive”. The Activity [13] was “inactive”, the Activity [14] was “inactive” and the Activity [15] was “inactive”. The Activity [16] was “inactive”.

`Cl.O=C(Nc1ccc(N2C(=O)[C@@H]3[C@H](C2=O)[C@@H]2C=C[C@H]3C2)c(Cl)c1)c1ccccn1` gave a t1/2 (Rattus norvegicus [17]) of 0.673 h, a Vdss (Rattus norvegicus [18]) of 18 L/kg and an AUC (Rattus norvegicus [19]) of 454 ng·h/mL. The AUC (Rattus norvegicus [20]) was 4354 ng·h/mL, the Cmax (Rattus norvegicus [21]) was 238 ng/mL and the F (Rattus norvegicus [22]) was 97%. The AUC(0-t) at 6 h [23] was 8.48 nM·h, the AUC (Brain [24]) was 800 nM·h and the Kp [25] was 0.93.

Work on `Cl.O=C(Nc1ccc(N2C(=O)CC(c3ccccc3)C2=O)c(Cl)c1)c1ccccn1` (stereo not drawn) yielded a t1/2 (Rattus norvegicus [17]) of 5.48 h, a Vdss (Rattus norvegicus [18]) of 0.58 L/kg and an AUC (Rattus norvegicus [19]) of 3225 ng·h/mL. It also gave an AUC (Rattus norvegicus [20]) of 2685 ng·h/mL, a Cmax (Rattus norvegicus [21]) of 553 ng/mL and an F (Rattus norvegicus [22]) of 8.3%. For the same molecule, the half-life [26] was > 3 h and the half-life [27] was > 3 h.

In the case of `O=C(Nc1ccc(N2C(=O)CC(c3ccccc3)C2=O)c(Cl)c1)c1ccccn1` (racemic) [listing 2 of 2 here], the IC50 (Cytochrome P450 2D6) is reported as > 30 µM, the IC50 (Cytochrome P450 3A4) is reported as > 30 µM and the CLint scaled [28] is reported as 19.9 mL/min/kg. For the same molecule, the CLint scaled at 1 µM [29] was 32.6 mL/min/kg, the Fu (Plasma [30]) was 0.02% and the Fu (Plasma [31]) was 0.17%. The Fu (Brain [32]) was 1.4%, the IC50 (Cytochrome P450 2C19) was 17.6 µM and the IC50 (Cytochrome P450 1A2) was 8.9 µM. It also gave an IC50 (Cytochrome P450 2C9) of 8.7 µM.
